Data set [1] concerns the target Voltage-gated sodium channel Nav1 alpha subunit (Periplaneta americana) (UniProt D0E0C1). The settings on record: 300 nM.
Data set [2] concerns the target Voltage-dependent calcium channel alpha-1 subunit (Blattella germanica) (UniProt O18323). Description: Inhibition of mid-low voltage activated Cav channel in Periplaneta americana (American cockroach) DUM neurons assessed as effect on voltage-dependent activation at 330 nM measured at holding potential -90 mV depolarized to +70 mV with 10 mV increments after 10 min by whole cell patch clamp assay. The method, boiled down:
(§1)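 Ba2+ currents through M-LVA and HVA Cav channels recorded by whole-cell clamp in cockroach DUM neurons at 20–23°C. Toxin applied for 10 min via a perfusion needle. Peak IBa measured relative to control. For activation, steps from Vh -90 mV to +70 mV in 10-mV increments at 0.1 Hz. P-P/4 leak subtraction; n = 3.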
In general terms: In patch-clamp work, channel activity is measured electrically.

For data set [3] the target is unchanged. The experiment in a line: Inhibition of high voltage activated Cav channel in Periplaneta americana (American cockroach) DUM neurons assessed as effect on voltage-dependent activation at 330 nM measured at holding potential -90 mV depolarized to +70 mV with 10 mV increments after 10 min by whole cell patch clamp assay. A digest of the protocol: as §1
Data set [4] concerns the target Voltage-gated sodium channel Nav1 alpha subunit (Periplaneta americana) (UniProt D0E0C1). Description: Inhibition of Nav channel in Periplaneta americana (American cockroach) DUM neurons assessed as effect on voltage-dependent activation at 330 nM measured at holding potential -90 mV depolarised to +70 mV with 10 mV increments for 10 min by whole cell patch clamp assay. A digest of the protocol:
(§2)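 Whole-cell voltage clamp of TTX-sensitive Na+ current in DUM neurons isolated from adult cockroaches and kept no longer than 24 h at 30°C. Bath (mM): NaCl 80, CsCl 5, CaCl2 1.8, TEA-Cl 50, 4-AP 5, HEPES 10, NiCl2 0.1, CdCl2 1, pH 7.4. Vh -90 mV; test pulse to -10 mV, or steps to +70 mV in 10-mV increments at 0.1 Hz. P-P/4 leak subtraction; 20–23°C.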

The subject of data set [5] is Mus musculus. The experiment in a line: Neurotoxicity against Mus musculus C57BL/6 (mouse) assessed as effect on behaviour at 500 pmol, icv. In kind it is toxicity, organism-based. The settings on record: in vivo, icv_or_intrathecal. A digest of the protocol:
(§3)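 Female C57BL/6 mice (~20 g) lightly anesthetized with diethylether. 5 µl of sample in BSA solution injected into the left cerebral ventricle. Posture, behavior and neurotoxic signs observed; n = 2.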

Data set [6] concerns Mus musculus. The experiment in a line: Neurotoxicity against Mus musculus C57BL/6 (mouse) assessed as effect on posture at 500 pmol, icv. In kind it is toxicity, organism-based. The settings on record: in vivo, icv_or_intrathecal. A digest of the protocol:
as §3

The subject of data set [7] is Gryllus bimaculatus. The experiment in a line: Neurotoxicity against third-instar nymph stage of Gryllus bimaculatus (cricket) assessed as mortality at 1.1 nmol/g measured at 15 min. Type of data set: functional, organism-based.
The test system of data set [8] is Gryllus bimaculatus. Description: Neurotoxicity against third-instar nymph stage of Gryllus bimaculatus (cricket) assessed as paralysis at 1.1 nmol/g measured within 5 min. In kind it is functional, organism-based.
The target in data set [9] is Voltage-dependent calcium channel alpha-1 subunit (Blattella germanica) (UniProt O18323). Description: Inhibition of voltage-gated calcium channel Cav-mediated late-sustained current in Periplaneta americana (American cockroach) DUM neurons assessed as effect on voltage-dependent activation at 6 nM measured at holding potential -80 mV in 10 mV increments depolarized to +40 mV after 10 min by whole cell patch clamp assay in presence of CdCl2. The method, boiled down:
(§4)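 BK(Ca) current in DUM neurons with 5 mM 4-AP in the bath. Toxin perfused for 10 min or to equilibrium; then 1 mM CdCl2 plus 30 nM ChTx added, and the residual current subtracted. 100-ms steps from Vh -80 mV to +30 mV, or to +40 mV in 10-mV increments for I–V. Peak (fast-transient) and 100-ms (late) amplitudes measured. IC50 from logistic fit; n = 3–6.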

For data set [10] the target is unchanged. Description: Inhibition of voltage-gated calcium channel Cav-mediated fast-transient current in Periplaneta americana (American cockroach) DUM neurons assessed as effect on voltage-dependent activation at 6 nM measured at holding potential -80 mV in 10 mV increments depolarized to +40 mV after 10 min by whole cell patch clamp assay in presence of CdCl2. The method, boiled down:
as §4

For data set [11] the target is unchanged. Description: Inhibition of voltage-gated calcium channel Cav-mediated late-sustained current in Periplaneta americana (American cockroach) DUM neurons assessed as measured at holding potential -80 mV depolarized to +40 mV after 10 min by whole cell patch clamp assay in presence of CdCl2. The method, boiled down: as §4
For data set [12] the target is unchanged. Description: Inhibition of voltage-gated calcium channel Cav-mediated fast-transient current in Periplaneta americana (American cockroach) DUM neurons assessed as measured at holding potential -80 mV depolarized to +40 mV after 10 min by whole cell patch clamp assay in presence of CdCl2. A digest of the protocol:
as §4

Data set [13] is described as follows: Reversible inhibition of Potassium channel Kv in Periplaneta americana (American cockroach) DUM neurons at 330 nM measured at holding potential -90 mV depolarized to +30 mV after 10 min by whole cell patch clamp assay relative to control.
A short description of data set [14]: Inhibition of transient A type potassium channel IK(A) in Periplaneta americana (American cockroach) DUM neurons at 330 nM measured at holding potential -90 mV depolarized to +30 mV after 10 min by whole cell patch clamp assay in presence of CdCl2 and ChTx.
The nature of data set [15]: Inhibition of delayed rectifier potassium channel IK(DR) in Periplaneta americana (American cockroach) DUM neurons at 330 nM measured at holding potential -90 mV depolarized to +30 mV after 10 min by whole cell voltage clamp assay in presence of CdCl2 and ChTx relative to control.
A short description of data set [16]: Inhibition of transient A type potassium channel IK(A) in Periplaneta americana (American cockroach) DUM neurons assessed as effect on voltage-dependent activation at 330 nM measured at holding potential -90 mV depolarized to +40 mV with 100 ms increments after 10 min by whole cell patch clamp ….
The nature of data set [17]: Inhibition of delayed rectifier potassium channel IK(DR) in Periplaneta americana (American cockroach) DUM neurons assessed as effect on voltage-dependent activation at 330 nM measured at holding potential -90 mV depolarized to +40 mV with 100 ms increments after 10 min by whole cell voltage clamp ….
In data set [18] the target is Voltage-dependent calcium channel alpha-1 subunit (Blattella germanica) (UniProt O18323). The experiment in a line: Inhibition of mid-low voltage activated Cav channel in Periplaneta americana (American cockroach) DUM neurons assessed as reduction in barium current at 330 nM measured at holding potential -90 mV depolarized to -20 mV after 10 min by whole cell patch clamp assay relative to control. The method, boiled down:
as §1

Data set [19] shares this target. The experiment in a line: Inhibition of high voltage activated Cav channel in Periplaneta americana (American cockroach) DUM neurons assessed as reduction in barium current at 330 nM measured at holding potential -90 mV depolarized to +30 mV after 10 min by whole cell patch clamp assay relative to control. The method, boiled down: as §1
Data set [20] concerns the target Voltage-gated sodium channel Nav1 alpha subunit (Periplaneta americana) (UniProt D0E0C1). Description: Inhibition of Nav channel in Periplaneta americana (American cockroach) DUM neurons assessed as remaining activity at 330 nM measured at holding potential -90 mV depolarized to -10 mV after 10 min by whole cell patch clamp assay relative to control. The method, boiled down: as §2

Data set [21] deals with Voltage-dependent calcium channel alpha-1 subunit (Blattella germanica) (UniProt O18323). Description: Inhibition of voltage-gated calcium channel Cav-mediated late-sustained current in Periplaneta americana (American cockroach) DUM neurons assessed as effect on voltage-dependent activation at 25 nM measured at holding potential -80 mV in 10 mV increments depolarized to +40 mV after 10 min by whole cell patch clamp assay in presence of CdCl2.
Sequence of Voltage-dependent calcium channel alpha-1 subunit (Blattella germanica) (O18323 as listed by the source): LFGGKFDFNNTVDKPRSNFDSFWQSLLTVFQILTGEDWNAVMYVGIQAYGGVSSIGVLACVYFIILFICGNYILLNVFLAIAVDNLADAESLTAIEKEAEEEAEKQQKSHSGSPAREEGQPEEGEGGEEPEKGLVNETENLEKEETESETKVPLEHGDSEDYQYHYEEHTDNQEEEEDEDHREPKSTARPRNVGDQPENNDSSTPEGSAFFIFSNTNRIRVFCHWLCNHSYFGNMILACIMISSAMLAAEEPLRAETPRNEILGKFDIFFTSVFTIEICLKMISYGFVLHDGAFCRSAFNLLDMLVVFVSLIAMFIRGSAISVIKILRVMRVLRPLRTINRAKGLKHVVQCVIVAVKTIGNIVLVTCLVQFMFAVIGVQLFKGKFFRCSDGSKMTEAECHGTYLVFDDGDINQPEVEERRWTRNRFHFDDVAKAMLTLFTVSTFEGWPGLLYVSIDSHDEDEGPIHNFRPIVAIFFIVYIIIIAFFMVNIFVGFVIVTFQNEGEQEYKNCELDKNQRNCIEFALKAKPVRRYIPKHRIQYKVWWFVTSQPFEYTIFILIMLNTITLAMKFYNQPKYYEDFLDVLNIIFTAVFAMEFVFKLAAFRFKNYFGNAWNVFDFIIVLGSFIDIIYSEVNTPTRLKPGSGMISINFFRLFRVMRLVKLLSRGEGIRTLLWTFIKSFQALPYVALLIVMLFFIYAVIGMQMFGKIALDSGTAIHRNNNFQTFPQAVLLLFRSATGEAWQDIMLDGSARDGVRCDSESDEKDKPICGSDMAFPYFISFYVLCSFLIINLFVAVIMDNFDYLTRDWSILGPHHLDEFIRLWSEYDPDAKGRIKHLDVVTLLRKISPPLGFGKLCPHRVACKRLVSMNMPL

Data set [22] has the same target. Description: Inhibition of voltage-gated calcium channel Cav-mediated fast-transient current in Periplaneta americana (American cockroach) DUM neurons assessed as effect on voltage-dependent activation at 25 nM measured at holding potential -80 mV in 10 mV increments depolarized to +40 mV after 10 min by whole cell patch clamp assay in presence of CdCl2. The method, boiled down: as §4

The source made the active and inactive calls. No cut-off for these calls is given here. Bridge positions count the residues as written; N and C are the ends. Peptide text beside a SMILES is read from it.

Sequence of Voltage-gated sodium channel Nav1 alpha subunit (Periplaneta americana) (D0E0C1 as listed by the source): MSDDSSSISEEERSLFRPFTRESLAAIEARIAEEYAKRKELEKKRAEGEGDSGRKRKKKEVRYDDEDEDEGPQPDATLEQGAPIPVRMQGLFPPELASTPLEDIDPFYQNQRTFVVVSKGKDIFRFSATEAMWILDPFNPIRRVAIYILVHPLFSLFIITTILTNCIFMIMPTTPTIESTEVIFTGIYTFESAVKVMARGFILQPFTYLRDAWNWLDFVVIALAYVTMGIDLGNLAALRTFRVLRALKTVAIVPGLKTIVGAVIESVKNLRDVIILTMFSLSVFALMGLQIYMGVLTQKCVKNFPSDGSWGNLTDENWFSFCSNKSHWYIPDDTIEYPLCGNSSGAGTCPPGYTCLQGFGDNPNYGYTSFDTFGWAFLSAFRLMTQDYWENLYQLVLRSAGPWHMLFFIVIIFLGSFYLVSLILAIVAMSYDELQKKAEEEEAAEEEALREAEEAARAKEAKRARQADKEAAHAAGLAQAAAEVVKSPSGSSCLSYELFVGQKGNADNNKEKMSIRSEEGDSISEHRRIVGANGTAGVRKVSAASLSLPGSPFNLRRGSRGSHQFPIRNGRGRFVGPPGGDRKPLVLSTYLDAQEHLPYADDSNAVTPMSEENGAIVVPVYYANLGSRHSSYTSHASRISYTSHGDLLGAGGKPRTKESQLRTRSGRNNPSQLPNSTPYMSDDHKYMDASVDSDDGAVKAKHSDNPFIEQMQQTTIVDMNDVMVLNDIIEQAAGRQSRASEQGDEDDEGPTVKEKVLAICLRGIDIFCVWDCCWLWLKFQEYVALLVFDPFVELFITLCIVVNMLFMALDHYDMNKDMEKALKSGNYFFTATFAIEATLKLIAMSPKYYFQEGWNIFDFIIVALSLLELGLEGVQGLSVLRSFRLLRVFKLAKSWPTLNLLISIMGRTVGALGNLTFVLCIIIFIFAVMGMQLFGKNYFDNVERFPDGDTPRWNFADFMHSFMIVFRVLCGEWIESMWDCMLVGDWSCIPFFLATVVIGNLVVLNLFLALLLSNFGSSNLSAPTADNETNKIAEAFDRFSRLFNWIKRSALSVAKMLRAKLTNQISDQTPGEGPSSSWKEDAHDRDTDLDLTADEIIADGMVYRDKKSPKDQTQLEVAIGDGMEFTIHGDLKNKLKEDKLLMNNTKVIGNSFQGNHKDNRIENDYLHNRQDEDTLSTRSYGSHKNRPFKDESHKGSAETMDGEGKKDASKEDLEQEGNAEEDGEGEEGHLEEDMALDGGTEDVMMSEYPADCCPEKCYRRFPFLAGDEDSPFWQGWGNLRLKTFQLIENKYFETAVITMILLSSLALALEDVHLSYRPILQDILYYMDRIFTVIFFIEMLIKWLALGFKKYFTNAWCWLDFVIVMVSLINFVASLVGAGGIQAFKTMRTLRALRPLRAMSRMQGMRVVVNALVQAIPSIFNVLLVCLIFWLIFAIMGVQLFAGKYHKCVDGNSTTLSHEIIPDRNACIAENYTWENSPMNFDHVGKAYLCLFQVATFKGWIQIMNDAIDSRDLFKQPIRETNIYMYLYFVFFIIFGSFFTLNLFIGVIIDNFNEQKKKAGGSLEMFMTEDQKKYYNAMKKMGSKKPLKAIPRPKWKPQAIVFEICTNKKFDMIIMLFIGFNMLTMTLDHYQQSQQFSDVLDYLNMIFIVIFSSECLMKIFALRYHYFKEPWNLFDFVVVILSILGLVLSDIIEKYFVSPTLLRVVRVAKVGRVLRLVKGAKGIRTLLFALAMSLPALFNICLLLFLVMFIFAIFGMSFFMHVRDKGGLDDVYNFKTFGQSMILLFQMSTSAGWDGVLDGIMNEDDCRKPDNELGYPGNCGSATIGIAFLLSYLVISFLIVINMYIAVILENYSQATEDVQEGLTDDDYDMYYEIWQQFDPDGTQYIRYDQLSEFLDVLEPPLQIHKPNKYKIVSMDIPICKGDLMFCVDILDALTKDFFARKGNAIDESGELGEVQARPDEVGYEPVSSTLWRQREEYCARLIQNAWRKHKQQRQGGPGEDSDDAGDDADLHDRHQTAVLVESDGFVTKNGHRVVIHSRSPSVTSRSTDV

Turning to `NC1=N[C@H](O)[C@H]2[C@H]3O[C@]4(O)O[C@@H]([C@@H](O)[C@@]2(N1)[C@@H]4O)[C@]3(O)CO`, in data set [1], the inhibition (commonly the percentage by which the read-out fell short of the control) is “Active”.

As for `CSCC[C@@H]1NC(=O)[C@H](CC(=O)O)NC(=O)[C@H](CCC(=O)O)NC(=O)[C@@H]2CSSC[C@H](NC(=O)[C@@H](N)Cc3ccc(O)cc3)C(=O)N[C@@H](CCC(N)=O)C(=O)N[C@@H](CCCCN)C(=O)N[C@@H](Cc3ccccc3)C(=O)N[C@@H](CC(C)C)C(=O)N[C@@H](Cc3c[nH]c4ccccc34)C(=O)N[C@@H]([C@@H](C)O)C(=O)N[C@H]3CSSC[C@H](NC(=O)[C@H](C(C)C)NC1=O)C(=O)N[C@@H](CCC(=O)O)C(=O)N[C@@H](CC(C)C)C(=O)N[C@@H](Cc1c[nH]c4ccccc14)C(=O)N[C@H](C(=O)N[C@@H](CCCCN)C(=O)N[C@@H](CC(C)C)C(=O)N[C@@H](CCC(=O)O)C(=O)N[C@@H](CCCCN)C(=O)O)CSSC[C@H](NC(=O)[C@H](CCCCN)NC(=O)[C@H](CCCNC(=N)N)NC(=O)[C@H](CCC(=O)O)NC(=O)[C@H]([C@@H](C)O)NC(=O)[C@H](CC(=O)O)NC3=O)C(=O)N2` (H-YCQKFLWTCDTERKCCEDMVCELWCKLEK-OH; disulfide 2-16, 9-21, 15-25), the inhibition entry in data set [2], in data set [3], in data set [4], in data set [9], in data set [10] and in [16] was “inactive” each time. In data set [17], the inhibition result was “inactive”. For the same compound, the Activity entry in the data set with Mus musculus [5] and in the data set on Mus musculus [6] was “Non-toxic” each time. For the same compound, the outcome with Gryllus bimaculatus [7] and with Gryllus bimaculatus [8] was Active. Also, the inhibition entry in data set [11] was “Dose-dependent effect”; in data set [12] it was “Dose-dependent effect”; in [15] it was 31%. In addition, the inhibition result in data set [13] and in data set [14] was “Active” in each case.

Consider `CSCC[C@@H]1NC(=O)[C@H](CC(=O)O)NC(=O)[C@H](CCC(=O)O)NC(=O)[C@@H]2CSSC[C@H](NC(=O)[C@@H](N)Cc3ccc(O)cc3)C(=O)N[C@@H](CCC(N)=O)C(=O)N[C@@H](CCCCN)C(=O)N[C@@H](Cc3ccccc3)C(=O)N[C@@H](CC(C)C)C(=O)N[C@@H](Cc3c[nH]c4ccccc34)C(=O)N[C@@H]([C@@H](C)O)C(=O)N[C@H]3CSSC[C@H](NC(=O)[C@H](C(C)C)NC1=O)C(=O)N[C@@H](CCC(=O)O)C(=O)N[C@@H](CC(C)C)C(=O)N[C@@H](Cc1c[nH]c4ccccc14)C(=O)N[C@H](C(=O)N[C@@H](CCCCN)C(=O)N[C@@H](Cc1ccc(O)cc1)C(=O)N[C@@H](CCCCN)C(=O)N[C@@H](CCC(=O)O)C(=O)O)CSSC[C@H](NC(=O)[C@H](CCCCN)NC(=O)[C@H](CCCNC(=N)N)NC(=O)[C@H](CCC(=O)O)NC(=O)[C@H]([C@@H](C)O)NC(=O)[C@H](CC(=O)O)NC3=O)C(=O)N2` (H-YCQKFLWTCDTERKCCEDMVCELWCKYKE-OH; disulfide 2-16, 9-21, 15-25), for which the inhibition entry in data set [2], in data set [3], in [4], in data set [21], in data set [22] and in data set [14] was “inactive” throughout. The inhibition result in [15], in [16] and in [17] was “inactive” each time. Also, the inhibition is 10% in data set [18], 7% in data set [19], “Dose-dependent effect” in data set [11] and “Dose-dependent effect” in [12]. Besides, the Activity in data set [20] is 92%; in the data set on Mus musculus [5], “Non-toxic”; in the data set with Mus musculus [6], “Non-toxic”. Also, the outcome in the data set on Gryllus bimaculatus [7] and in the data set with Gryllus bimaculatus [8] was Active. The inhibition result in data set [13] was “Active”.

Source of the values: ChEMBL document CHEMBL3045866, “A novel family of insect-selective peptide neurotoxins targeting insect large-conductance calcium-activated K+ channels isolated from the venom of the theraphosid spider Eucratoscelus constrictus” (Mol Pharmacol, 2011).
